Test results published in ChEMBL document CHEMBL3414434, “Exploring the chemical space of ureidothiophene-2-carboxylic acids as inhibitors of the quorum sensing enzyme PqsD from Pseudomonas aeruginosa” (Eur J Med Chem, 2015).
pIC50: −log10 of the molar value. Active and inactive are the calls of the source. The rule behind the calls is not given here. Starred links: 1 amine or outer side, 2 acyl side, 3 side chain; linkers in the order of their positions; H or OH if unused. Non-standard residues stand in square brackets, D forms with d. Residues, ends and D or L forms follow the SMILES beside them. *: point of attachment. X1 = COc1ccc(-c2cc(N*)c(C(=O)O)s2)cc1; AEEA = NCCOCCOCC(=O)O; CO = O=C([*:1])[*:2]

Columns and labels:
[1] = biological target: T1, 2-heptyl-4(1H)-quinolone synthase PqsD (Pseudomonas aeruginosa, UniProt A0A0C7ACN7); experiment: (§1) Inhibition of recombinant His6-tagged Pseudomonas aeruginosa PqsD expressed in Escherichia coli BL21 (deltaDE3) using anthraniloyl-CoA/beta-ketodecanoic acid as substrate assessed as HHQ formation preincubated for 10 mins followed by substrate addition by HPLC/MS-MS analysis
T1 sequence (A0A0C7ACN7 whole entry): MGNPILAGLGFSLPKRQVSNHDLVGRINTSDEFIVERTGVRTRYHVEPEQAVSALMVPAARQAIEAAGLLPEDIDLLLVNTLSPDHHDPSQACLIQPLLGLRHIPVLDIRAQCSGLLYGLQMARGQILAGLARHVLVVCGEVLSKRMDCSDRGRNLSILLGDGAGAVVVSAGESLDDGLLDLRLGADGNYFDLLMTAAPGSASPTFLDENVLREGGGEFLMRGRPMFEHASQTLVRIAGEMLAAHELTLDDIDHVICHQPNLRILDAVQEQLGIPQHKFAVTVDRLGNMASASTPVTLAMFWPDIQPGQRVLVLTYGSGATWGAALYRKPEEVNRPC
Outline: (§2)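 His6-PqsD was expressed in E. coli BL21(DE3) (IPTG, 16 °C, 16 h) and purified by single-step affinity. Assay buffer was 0.05 M MOPS pH 7.0 with 0.005% Triton X-100, plus 0.1 µM enzyme and inhibitor (0.5% DMSO final). After 10 min preincubation at 37 °C, anthraniloyl-CoA was added; β-ketodecanoic acid was the second substrate. HHQ was measured by HPLC-MS against DMSO controls set to 100%.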

Pseudomonas aeruginosa = experiment: Binding affinity to recombinant His6-tagged Pseudomonas aeruginosa PqsD/anthraniloyl-CoA complex at 25 to 100 uM by surface plasmon resonance analysis
Outline: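 His6-PqsD on an SPR sensor chip. Running buffer was HEPES pH 7.4, 150 mM NaCl, 5% DMSO, 0.05% polysorbate 20. ACoA (100 µM) was injected for about 40 min to saturate the binding site, then flushed at higher flow for 30 min. Compounds were injected in sequence and equilibrium responses compared with untreated PqsD. Run in duplicate.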

[2] = system: Pseudomonas aeruginosa PA14; experiment: Inhibition of PqsD in Pseudomonas aeruginosa PA14 assessed as reduction of HHQ level at 250 uM after 16 hrs by UHPLC-MS/MS analysis relative to control
[3] = biological target: T2, 2-heptyl-4(1H)-quinolone synthase PqsD (Pseudomonas aeruginosa) (UniProt A0A0C7ACN7); experiment: as §1; outline: as §2
T2 sequence (whole entry): T1 sequence (A0A0C7ACN7 whole entry)

[4] = biological target: T2, 2-heptyl-4(1H)-quinolone synthase PqsD (Pseudomonas aeruginosa); experiment: as §1, with “formation at 50 uM” for “formation”, “analysis relative to control” for “analysis”; outline: as §2

pIC50 [1] | Structure (SMILES) | other results
4.86 | COc1ccc(-c2cc(NC(=O)N[C@@H](Cc3ccc(Cl)cc3)C(=O)O)c(C(=O)O)s2)cc1 | –
6.30 | COc1ccc(-c2cc(NC(=O)N[C@@H](Cc3ccccc3)C(=O)O)c(C(=O)O)s2)cc1 | –
4.88 | COc1ccc(-c2cc(NC(=O)N[C@@H](CC(N)=O)C(=O)O)c(C(=O)O)s2)cc1 | –
4.47 | COc1ccc(-c2cc(NC(=O)N[C@@H](CCc3ccccc3)C(=O)O)c(C(=O)O)s2)cc1 | –
5.12 | COc1ccc(-c2cc(NC(=O)N[C@@H](Cc3ccccc3)C(=O)O)c(C(=O)O)s2)c(C)c1 | –
4.54 | COc1ccc(-c2cc(NC(=O)N[C@@H](Cc3ccc(O)cc3)C(=O)O)c(C(=O)O)s2)cc1 | –
5.15 | COc1ccc(-c2cc(NC(=O)NCC(=O)O)c(C(=O)O)s2)cc1 | –
4.52 | COc1ccc(-c2cc(NC(=O)N[C@@H](CCC(=O)O)C(=O)O)c(C(=O)O)s2)cc1 | –
4.72 | COc1ccc(-c2cc(NC(=O)N[C@@H](CO)C(=O)O)c(C(=O)O)s2)cc1 | –
5.15 | COc1ccc(-c2cc(NC(=O)NCP(=O)(O)O)c(C(=O)O)s2)cc1 | –
4.50 | COc1ccc(-c2cc(NC(=O)N[C@H](C(=O)O)C(C)C)c(C(=O)O)s2)cc1 | –
5.30 | COc1ccc(-c2cc(NC(=O)N[C@@H](Cc3c[nH]c4ccccc34)C(=O)O)c(C(=O)O)s2)cc1 | –

The next lines start with the compound.

Structure (SMILES) | pIC50 [1] | other results
O=C(Nc1cc(-c2ccc(O)cc2)sc1C(=O)O)N[C@@H](Cc1ccccc1)C(=O)O | 4.67 | –
O=C(Nc1cc(-c2ccc(-c3ccc(C(O)c4ccccc4[N+](=O)[O-])cc3)cc2)sc1C(=O)O)N[C@@H](Cc1ccccc1)C(=O)O (stereo not given in full) | 6.44 | –
O=C(Nc1cc(-c2cccc(-c3ccc(CO)cc3)c2)sc1C(=O)O)N[C@@H](Cc1ccccc1)C(=O)O | 4.71 | –
O=C(Nc1cc(-c2ccccc2)sc1C(=O)O)N[C@@H](Cc1ccccc1)C(=O)O | 5.42 | –
O=C(Nc1cc(-c2ccc(-c3ccc(CO)cc3)cc2)sc1C(=O)O)N[C@@H](Cc1ccccc1)C(=O)O | 6.85 | Activity (Pseudomonas aeruginosa): Active
CC[C@H](C)[C@H](NC(=O)[C@H](CCCNC(=N)N)NC(=O)[C@H](CCCNC(=N)N)NC(=O)[C@H](Cc1ccccc1)NC(=O)[C@H](CC(C)C)NC(=O)[C@H](CCCNC(=N)N)NC(=O)[C@H](CCCNC(=N)N)NC(=O)COCCOCCNC(=O)[C@H](Cc1ccccc1)NC(=O)Nc1cc(-c2ccc(OC)cc2)sc1C(=O)O)C(=O)N[C@@H](CC(C)C)C(=O)N[C@@H](CCCNC(=N)N)C(=O)N[C@@H](Cc1c[nH]c2ccccc12)C(=O)N[C@@H](CC(C)C)C(=O)O ({X1-CO}-F[AEEA]RRLFRRILRWL-OH) | – | inhibition [2]: inactive; inhibition [3]: Active
O=C(Nc1ccsc1C(=O)O)N[C@@H](Cc1ccccc1)C(=O)O | – | inhibition [4]: inactive
O=C(Nc1cc(-c2ccc(-c3ccccc3)cc2)sc1C(=O)O)N[C@@H](Cc1ccccc1)C(=O)O | 5.57 | –
O=[N+]([O-])c1ccccc1C(O)c1ccccc1 (stereo not given) | 6.00 | –
O=C(Nc1cc(-c2cccc(-c3ccccc3)c2)sc1C(=O)O)N[C@@H](Cc1ccccc1)C(=O)O | 5.21 | –
COc1ccc(-c2cc(NC(=O)N[C@@H](Cc3ccccc3)C(=O)O)cs2)cc1 | 4.94 | –
O=[N+]([O-])c1ccccc1CO | 5.70 | –
COc1ccc(-c2cc(NC(=O)N[C@@H](Cc3c[nH]cn3)C(=O)O)c(C(=O)O)s2)cc1 | – | inhibition [4]: 40%; inhibition [2]: 16%
COc1ccc(-c2cc(NC(=O)N[C@@H](Cc3ccccc3)C(=O)SCCNC(C)=O)c(C(=O)O)s2)cc1 | 4.49 | inhibition [2]: inactive
